Where two headings read alike, the source gives them in different places.
Assays:
M059J cells = test: clonogenic survival assay, DNA-PKcs-deficient cells; assay type: cell-based, human; conditions: M059J
Method in brief: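 Human glioblastoma M059J cells (DNA-PKcs-deficient) and M059-Fus-1 cells (chromosome 8 transfected; G-418 200 μg/ml) in DMEM/10% FBS. Etoposide or doxorubicin alone or with 1 μM test compound, or test compound alone, for 16 h. Reseeded drug-free. Crystal violet colony counts after 10-14 days. Fold enhancement as survival ratio. Means ± SD, n = 3.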

MDA-MB-231 cells [1] = test: clonogenic survival assay; assay type: cell-based, human
Method in brief: (§1)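 Cells in RPMI 1640/10% FBS were exposed in 6-well plates for 16 h to etoposide or doxorubicin with or without test compound (1 μM), or to test compound alone. Cells then harvested and reseeded in drug-free medium. Colonies stained with crystal violet after 10-14 days and counted automatically. Fold enhancement = survival with cytotoxic alone / survival with cytotoxic + 1 μM test compound. Means ± SD, n = 3.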

PI-3K γ = PI-3K γ (Homo sapiens, UniProt P48736); test: cell-free assay, PI-3K isoforms; assay type: biochemical; conditions: Supplementary Figure 1
PI-3K γ, sequence (P48736 whole entry, species assumed, canonical isoform): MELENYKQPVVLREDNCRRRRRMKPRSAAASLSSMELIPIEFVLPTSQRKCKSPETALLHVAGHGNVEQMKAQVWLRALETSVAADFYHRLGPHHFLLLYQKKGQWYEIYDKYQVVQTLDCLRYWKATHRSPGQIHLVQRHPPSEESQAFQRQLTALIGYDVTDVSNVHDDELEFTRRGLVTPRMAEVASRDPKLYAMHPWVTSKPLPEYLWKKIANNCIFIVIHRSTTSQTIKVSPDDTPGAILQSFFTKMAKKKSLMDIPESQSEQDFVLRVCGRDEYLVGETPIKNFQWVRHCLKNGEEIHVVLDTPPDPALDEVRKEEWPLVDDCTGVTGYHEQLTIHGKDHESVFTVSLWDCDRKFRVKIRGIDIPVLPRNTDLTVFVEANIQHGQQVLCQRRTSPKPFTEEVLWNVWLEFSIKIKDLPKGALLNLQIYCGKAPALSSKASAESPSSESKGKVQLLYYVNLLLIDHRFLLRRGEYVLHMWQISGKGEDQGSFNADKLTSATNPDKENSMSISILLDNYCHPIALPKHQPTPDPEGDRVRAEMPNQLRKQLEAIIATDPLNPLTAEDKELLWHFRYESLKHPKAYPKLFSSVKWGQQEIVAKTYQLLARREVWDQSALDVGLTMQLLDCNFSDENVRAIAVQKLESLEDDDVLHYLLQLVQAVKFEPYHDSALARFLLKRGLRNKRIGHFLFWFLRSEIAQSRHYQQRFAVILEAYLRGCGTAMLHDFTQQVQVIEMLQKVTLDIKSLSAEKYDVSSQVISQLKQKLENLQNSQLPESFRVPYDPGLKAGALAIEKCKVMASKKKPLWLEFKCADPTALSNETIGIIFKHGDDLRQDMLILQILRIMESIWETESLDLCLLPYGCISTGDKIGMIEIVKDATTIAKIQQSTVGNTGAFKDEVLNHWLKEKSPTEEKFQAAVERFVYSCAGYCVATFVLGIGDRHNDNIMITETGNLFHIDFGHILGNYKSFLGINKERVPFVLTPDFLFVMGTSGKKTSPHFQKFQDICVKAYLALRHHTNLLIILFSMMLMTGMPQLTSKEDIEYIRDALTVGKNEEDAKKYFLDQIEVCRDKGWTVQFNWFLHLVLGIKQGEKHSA

LoVo cells [2] = test: clonogenic survival assay; assay type: cell-based, human
Method in brief: as §1

LoVo cells [3] = test: cell growth inhibition, SRB assay, 5-day continuous exposure; assay type: cell-based, human
Method in brief: (§2)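 Human cancer cells in RPMI 1640 with 10% FBS, penicillin/streptomycin, at 37 °C and 5% CO2. Test compound (10 mM DMSO stock) given by continuous exposure for 5 days. Growth measured by SRB assay. […] Means ± SD of 3 independent experiments.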

T47D cells = test: as above; assay type: cell-based; conditions: Homo sapiens, 120 h
Method in brief: as §2

[4] = assay type: in vivo, mice; conditions: for concentration at 60 min / concentration at 120 min: female, CD1-nu/nu (athymic), mouse, intravenous, 12.5 mg/kg
Method in brief: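 Female athymic CD1-nu/nu mice kept in SPF isolators, bearing MCF7 or SW620 xenografts (650 mm³). Test compound 12.5 mg/kg i.v. in equimolar phosphoric acid/saline, pH 5. Tumours homogenised in PBS (1:3 w/v) on ice. Plasma and tumour concentrations by LC-MS/MS. Means ± SD of 3 mice per time point.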

V3-YAC cells = test: clonogenic survival assay, DNA-PKcs-proficient cells; assay type: cell-based, Chinese hamster
Method in brief: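 Chinese hamster ovary V3 cells (DNA-PKcs-deficient) and V3-YAC cells (human DNA-PKcs on YAC; kept under G-418 500 μg/ml) in RPMI 1640/10% FBS. Etoposide alone or with 1 μM test compound, or test compound alone, for 16 h. Reseeded drug-free. Crystal violet colony counts after 10-14 days. Fold enhancement as survival ratio. Means ± SD of 3 independent experiments.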

MDA-MB-231 cells [5] = test: cell growth inhibition, SRB assay, 5-day continuous exposure; assay type: cell-based; conditions: Homo sapiens, MDA-MB-231, 120 h
Method in brief: as §2

MCF7 cells = test: clonogenic survival assay; assay type: cell-based, human; conditions: MCF7, 1 μM, 16 hr exposure, single agent
Method in brief: as §1

[6] = read-out: inhibition of cell growth

CCN1CCN(CC(=O)Nc2ccc(-c3cccc4c(=O)cc(N5CCOCC5)oc34)c3sc4ccccc4c23)CC1 [KU-0060648, 2-(4-ethylpiperazin-1-yl)-N-(4-(2-morpholino-4-oxo-4H-chromen-8-yl)dibenzo[b,d]thiophen-1-yl)acetamide]
fold enhancement of doxorubicin cytotoxicity (M059J cells; 1 μM KU-0060648): 1.4 fold | reduction in cell viability, compound alone (M059J cells; 1 μM, 16 hours): < 5% | Fold enhancement of doxorubicin cytotoxicity (survival cytotoxic alone/survival cytotoxic + 1 μM KU-0060648) (MDA-MB-231 cells [1]; MDA-MB-231, 100 nM doxorubicin, 16 hr): 3.8±0.6 fold | overall cell survival (clonogenic) (MDA-MB-231 cells [1]; MDA-MB-231, 1 μM, 16 hr exposure, single agent): 41% | potency rank among the four PI-3K isoforms (PI-3K γ): least potency | Fold enhancement of doxorubicin cytotoxicity (survival cytotoxic alone/survival cytotoxic + 1 μM KU-0060648) (LoVo cells [2]; 100 nM doxorubicin, 16 hr): 73±29 fold | overall cell survival (clonogenic) (LoVo cells [2]; 1 μM, 16 hr exposure, single agent): ≥ 80% | total cell growth over 5 days, of DMSO treated controls (LoVo cells [3]; 1 μM): 10% | GI50 (LoVo cells [3]; Homo sapiens, 120 h): 210 nM | inhibition at 1 µM (LoVo cells [3]; Homo sapiens, 120 h, read-out: inhibition of cell growth): > 50% | GI50 (T47D cells): 410 nM | inhibition at 1 µM (T47D cells; [6]): > 50% | concentration maintained in the tumour ([4]; MCF7 xenografts, 12.5 mg/kg i.v., for at least 4 hours): over 1 μM | concentration at 60 min ([4]; plasma): 1000 ± 600 nM | concentration at 120 min ([4]; plasma): 800 ± 500 nM | concentration at 60 min ([4]; tumour (MCF7 xenograft)): 7000 ± 3800 nM | concentration at 120 min ([4]; tumour (MCF7 xenograft)): 4700 ± 1100 nM | fold enhancement of etoposide cytotoxicity (V3-YAC cells; 1 μM KU-0060648, 16 hours): > 13 fold | reduction in cell viability, compound alone (V3-YAC cells; 1 μM, 16 hours): < 15% | GI50 (MDA-MB-231 cells [5]): 1000 nM | inhibition at 1 µM (MDA-MB-231 cells [5]; [6]): > 50% | overall cell survival (clonogenic) (MCF7 cells): ≥ 80%
